High-throughput results deposited in PubChem BioAssay by several laboratories.
TNF death inh: inhibitors of TNF-alpha triggered necroptosis, primary screen, cell-based, Jurkat FADD-/-, single concentration. 220,000 tested, 0.068% active. activation (protection from cell death), % at 10 µM. Jurkat FADD-/- TNF necroptosis rescue, ATP luminescence, 24 h; 0 = TNF only, 100 = no-TNF cells. AID 463075, 2010;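 active = activation, meaning protection from cell death, of at least 50% relative to plate controls; inactive = activation below 50%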;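 also: necroptosis triggered by 40 ng/mL TNF-alpha added together with compound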
p97 ATPase inh: inhibitors of human p97 ATPase, primary screen, biochemical. Transitional endoplasmic reticulum ATPase (Homo sapiens), P55072. recombinant p97 ATPase, Kinase-Glo ATP luminescence, 3 h. inhibition, % at 8 µM. 220,000 tested, 0.42% active. AID 1481, 2009; in the data active = inhibition above about 15%;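 also: 0% = DMSO vehicle and 100% = wells lacking enzyme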
Target sequence (P55072 whole entry, looked up): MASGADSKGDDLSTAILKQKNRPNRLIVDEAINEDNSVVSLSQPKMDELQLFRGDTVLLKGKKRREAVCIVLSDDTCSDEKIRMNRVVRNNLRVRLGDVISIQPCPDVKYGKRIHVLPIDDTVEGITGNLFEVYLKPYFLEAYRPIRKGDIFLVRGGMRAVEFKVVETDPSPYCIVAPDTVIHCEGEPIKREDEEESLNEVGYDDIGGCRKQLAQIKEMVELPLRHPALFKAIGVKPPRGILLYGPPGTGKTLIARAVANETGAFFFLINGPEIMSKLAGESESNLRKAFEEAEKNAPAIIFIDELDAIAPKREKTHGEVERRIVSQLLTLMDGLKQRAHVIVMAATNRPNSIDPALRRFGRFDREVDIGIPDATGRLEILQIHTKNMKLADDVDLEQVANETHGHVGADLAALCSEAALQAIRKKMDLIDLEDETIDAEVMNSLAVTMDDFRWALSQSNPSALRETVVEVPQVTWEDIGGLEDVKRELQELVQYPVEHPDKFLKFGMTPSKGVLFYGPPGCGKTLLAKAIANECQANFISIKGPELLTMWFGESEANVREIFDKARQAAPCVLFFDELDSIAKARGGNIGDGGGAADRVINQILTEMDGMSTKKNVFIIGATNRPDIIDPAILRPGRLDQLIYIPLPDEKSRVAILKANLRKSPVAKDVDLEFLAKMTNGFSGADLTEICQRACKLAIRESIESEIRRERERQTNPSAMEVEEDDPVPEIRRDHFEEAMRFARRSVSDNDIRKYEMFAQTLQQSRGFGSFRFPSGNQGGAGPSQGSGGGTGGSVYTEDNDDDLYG
RBBP9 inh: human RBBP9 inhibitors, primary screen, biochemical, fluorescence polarization, FP-Rh probe, HTS; 220,000 tested, 0.2% active; Serine hydrolase RBBP9 (Homo sapiens), O75884; inhibition, % at 7.94 µM; recombinant RBBP9;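 active = inhibition above the campaign mean of all tested compounds plus 3 SD, cut at about 14% in these data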;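 also: plate controls were DMSO wells with RBBP9 for no effect and wells lacking RBBP9 protein for full effect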
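Controls: DMSO-treated enzyme wells and wells lacking RBBP9 | Material: RBBP9 protein | Technique: Fluorescence polarization | Replication: Single well per compound, no replicates | Buffer or medium: Tris-NaCl-Pluronic buffer, pH 8.0 | Timing: 30 min compound preincubation, 45 min probe labeling, 25 °C | Read-out basis: Percent inhibition from mP, scaled between DMSO and no-protein wells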
PfM18AAP inh: PfM18AAP inhibitors, malaria aminopeptidase, primary screen, biochemical, QFRET, recombinant enzyme; M18 aspartyl aminopeptidase (Plasmodium falciparum 3D7); H-Glu-NHMec fluorogenic cleavage; inhibition, % at 7.35 µM; 290,000 tested, 1.2% active;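 active = inhibition above the campaign mean inhibition over all tested compounds plus 3 SD, cut at about 28% in these data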;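 also: 0% = plate median of test compound wells and 100% = 2 mM ZnCl2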
Wee1 stabilizer: Wee1 degradation inhibitors, primary screen, cell-based, HeLa, Wee1K328M-luciferase, luminescence; Wee1-like protein kinase (Homo sapiens), P30291; HeLa Luc-Wee1K328M stability; 100% = proteasome inhibitor MG132 effect; reporter increase, % at 5 µM; 220,000 tested, 1.2% active; AID 1321, 2008;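 active = activation above the mean of all tested compounds plus 3 SD, set per screening run, cut at about 8.8% in these data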;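 also: cells exposed to compound for 20 h before luminescence read; 0% = DMSO alone and 100% = MG132 at 30 µM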
L929 necroptosis: inhibitors of zVAD-triggered necroptosis, primary screen, L929 cells; L929 zVAD necroptosis rescue, ATP luminescence, 24 h; with zVAD 60 µM; AID 1377, 2008; 220,000 tested, 0.38% active; viability rescue, % at 10 µM;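 active = activation, scaled between plate controls, above about 75%, limit read from the data; inactive = activation under that limit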;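 also: 0% = zVAD with DMSO and 100% = DMSO alone without zVAD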
* marks the source's active call; other numbers are inactive results; · = no result shown. Sampled rows, rich in hits. Any-hit rate of the full collection: about 2.7%.

SMILES | TNF death inh | p97 ATPase inh | RBBP9 inh | PfM18AAP inh | Wee1 stabilizer | L929 necroptosis
Cc1sc(NC(=O)c2cccs2)c(C(N)=O)c1C | -0.5 | 5.1 | 2.2 | -17.1 | 0.6 | 75.0*
Cc1ccc(-n2c(Cn3c(C)nc4ccccc43)n[nH]c2=S)cc1 | 0.5 | 5.4 | 3.3 | 32.8* | 5.0 | 1.0
COc1ccc(CNC(=O)c2ccc3c(c2)NC(=O)C(C)S3)cc1 (centres undefined) | -0.3 | 5.9 | -8.3 | 7.2 | 0.1 | 2.3
O=C(NC(O)C(=O)c1ccc(F)cc1)c1ccc(F)cc1 (centres undefined) | · | · | · | -6.4 | · | ·
Cc1ccc(-n2c(C)cc(C(=O)OCC(=O)N(CC(C)C)C3CCS(=O)(=O)C3)c2C)cc1 (centres undefined) | -2.3 | -3.1 | -5.7 | 10.0 | 15.9* | 0.0
Cc1sc(N)c(C#N)c1C | 3.0 | -5.4 | -3.0 | 36.5* | 2.2 | 0.7
O=C(Nc1ccccc1Br)c1cc(=O)c2ccccc2o1 | · | · | · | -0.8 | · | ·
COc1cc(-c2ccc(NC(=O)CN3CCCCC3)c(OC)c2)ccc1NC(=O)CN1CCCCC1 | 0.2 | -3.9 | 1.4 | 14.2 | 8.9* | 0.0
Nc1nc(=S)c2ncn(C3CCCC3)c2[nH]1 | 0.8 | 7.8 | 1.9 | 36.3* | 1.1 | 0.8
Cc1ccc(C)c(NC(=O)CN(C)C(=O)c2nn(C)c(=O)c3ccccc23)c1 | 0.2 | 3.3 | 0.9 | -7.6 | -1.6 | 5.1
CC1=CC(C)(C)Nc2ccc(OC(=O)C(Cc3ccccc3)N3C(=O)c4ccccc4C3=O)cc21 (centres undefined) | -5.3 | 3.5 | 0.6 | -1.0 | -3.2 | 97.1*
Cc1sc(NC(=O)COc2ccccc2)c(C#N)c1-c1ccccc1 | 2.6 | -3.0 | 4.0 | 5.3 | 9.6* | 1.8
C=CCn1c(SCc2ccccc2C#N)nnc1-c1cc(Br)ccc1O | -0.1 | -0.7 | -3.0 | 4.8 | 10.1* | 0.0
CCP(=O)(c1cccc([N+](=O)[O-])c1)c1cccc([N+](=O)[O-])c1 | 2.2 | 7.1 | 2.9 | -3.8 | 5.1 | 2.0
O=C(CN1CCN(c2ccc(F)cc2)CC1)c1ccc(O)cc1O | · | · | · | 17.9 | · | ·
O=C(O)c1ccccc1NS(=O)(=O)c1ccc(NNC(=S)Nc2ccc(OC(F)F)cc2)c([N+](=O)[O-])c1 | -4.8 | 3.0 | -1.4 | 43.8* | -1.4 | 43.8
CS(=O)(=O)N(Cc1ccc(C(=O)NN=C2CCCC2)cc1)c1ccccc1 | 0.3 | 4.7 | -10.5 | -3.0 | 9.3* | 1.4
C/C(=N\NC(=S)Nc1cc(S(=O)(=O)N2CCOCC2)ccc1Cl)c1ccc(N2CCOCC2)cc1 | 1.8 | 0.3 | -3.9 | 9.8 | 3.3 | 0.6
O=C(Nc1ccccc1N1CCCC1)c1cc2ccccc2o1 | -1.3 | 2.0 | -3.2 | -1.2 | -0.5 | 0.5
O=C(CCCOc1ccccc1)NC(=S)Nc1ccccc1 | -0.2 | 3.9 | -3.8 | 1.5 | -1.9 | 1.0
Cc1ccc(NC(=O)NNC(=O)Cn2nc(-c3ccccc3)c(-c3ccccc3)c(C#N)c2=O)cc1 | -13.5 | 14.6* | -6.0 | -3.7 | -2.2 | 0.2
Cc1cc(O)c(CN(C)C)c2c1C(=O)/C(=C/c1ccco1)O2 | · | · | · | 31* | · | ·
COc1ccccc1C1=NN(C(=O)c2ccccc2)C(c2ccc(Br)cc2)C1 (centres undefined) | · | · | · | -16.9 | · | ·
Cc1cccc(-n2c(C)nc3cc(C(=O)N4CCOCC4)ccc32)c1 | · | · | · | 1.6 | · | ·
COc1ccc(OC)c(N(CC(=O)Nc2cccnc2)S(C)(=O)=O)c1 | 0.4 | 2.3 | -6.5 | -4.2 | 9.6* | 0.2
O=C1CC(c2ccccc2)CC(O)=C1C=Nc1ccc(Cl)cc1 (centres undefined) | -3.0 | -0.4 | -2.2 | 7.0 | -3.0 | -0.6
